In ChEMBL document CHEMBL1132344, “Novel calcium antagonists with both calcium overload inhibition and antioxidant activity. 2. Structure-activity relationships of thiazolidinone derivatives” (J Med Chem, 1999):

Key:
Canis familiaris = assay: Effect on coronary blood flow (CBF) by intravenous administration of compound in anesthetized dogs.; assay type: functional, Canis lupus familiaris; design: concentration or dose not given beside the values
Summary of the method: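 Male beagles (9–14 kg) under pentobarbital (35 mg/kg iv, then 3–5 mg/kg/h infusion), artificially ventilated, left thoracotomy. Compound given iv via cephalic vein at […]. Coronary blood flow change expressed as maximal percent change from pre-dose value; mean ± SE from 5–6 dogs or a single experiment.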

Oryctolagus cuniculus [1] = organism: Oryctolagus cuniculus; assay: in vitro inhibitory activity on soybean lipoxygenase-induced lipid peroxidations of rabbit low-density lipoprotein (LDL) at 0.5 uM dosage; assay type: functional
Summary of the method: (§1)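 Rabbit LDL (Havel method) with compound, oxidised by soybean lipoxygenase type-1S (40 μg/mL final) for 24 h at 37 °C in CO2 incubator. LDL fraction separated by gel-permeation chromatography; fluorescence read at ex 360/em 430 nm. Expressed as percent of control.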

Oryctolagus cuniculus [2] = organism: Oryctolagus cuniculus; assay: in vitro inhibitory activity on soybean lipoxygenase-induced lipid peroxidations of rabbit low-density lipoprotein (LDL) at 5 uM dosage.; assay type: functional, organism-based; summary of the method: as §1
Rattus norvegicus [3] = organism: Rattus norvegicus; assay: Compound was tested in vitro for [Ca2+] antagonistic activity in K+-depolarized isolated rat aorta; assay type: functional
Summary of the method: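 Thoracic aorta rings (2–3 mm) from male Sprague–Dawley rats (350–550 g), isometric tension in Krebs–Henseleit pH 7.4, 37 °C, 95% O2/5% CO2, 2 g resting tension. After a priming 30 mM K+ contraction and washout, second 30 mM K+ contraction; compound added cumulatively in half-log steps. IC50 = concentration relaxing contraction to 50%; mean ± SE, 2–8 experiments.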

Rattus norvegicus [4] = organism: Rattus norvegicus; assay: Compound was tested for [Ca2+] overload inhibitory activity in the veratridine-induced [Ca2+] overload model of rat cardiac myocytes.; assay type: functional, organism-based
Summary of the method: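 Ventricular myocytes isolated from male Sprague–Dawley rats (300–500 g) by enzyme perfusion; rod-shaped cells exposed to compound 30 min, then 50 μg/mL veratridine added. Survival judged by cell shape 5 min later. Value is molar concentration inhibiting cell death by >80%; 2–8 experiments, >50 rod-shaped myocytes each.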

Oryctolagus cuniculus [5] = organism: Oryctolagus cuniculus; assay: In vitro inhibitory activity on soybean lipoxygenase-induced lipid peroxidations of rabbit low-density lipoprotein (LDL) at 0.5 uM dosage; assay type: functional; summary of the method: as §1
Oryctolagus cuniculus [6] = organism: Oryctolagus cuniculus; assay: In vitro inhibitory activity on soybean lipoxygenase-induced lipid peroxidations of rabbit low-density lipoprotein (LDL) at 5 uM dosage.; assay type: functional, organism-based; summary of the method: as §1

SMILES	IC50 (Rattus norvegicus [3]; Rattus norvegicus, Aorta) [nM]	IC50 (Rattus norvegicus [4]; Rattus norvegicus) [nM]	further results
Cc1c(C)c2c(c(C)c1O)CC[C@@](C)(CCC[C@H](C)CCC[C@H](C)CCCC(C)C)O2 [ALPHA-TOCOPHEROL]	60200	13200	–
CN(CCCN1C(=O)C[S+]([O-])C1c1cc(C(C)(C)C)c(O)c(C(C)(C)C)c1)CCOc1ccc2c(c1)OCO2 (stereo not drawn)	790	–	–
Cc1cc(C2SCC(=O)N2CCCN(C)CCOc2ccc3c(c2)OCO3)cc(C)c1O (stereo not drawn)	2300	–	–
CN(CCCN1C(=O)CSC1c1cc(C(C)(C)C)c(O)c(C(C)(C)C)c1)CCOc1ccc2c(c1)OCO2 (stereo in doubt; 1) [listing 1 of 2 here]	–	–	CBF increasing activity (Canis familiaris): 96%; IC50 (Rattus norvegicus [3]): 62 nM
CN(CCCN1C(=O)CSC1c1cc(C(C)(C)C)c(O)c(C(C)(C)C)c1)CCOc1ccc2c(c1)OCO2 (single isomer, unassigned; (+)) [listing 1 of 2 here]	–	–	LDL oxidation (Oryctolagus cuniculus [1]): 13.5%; LDL oxidation (Oryctolagus cuniculus [2]): 5.9%
CN(CCCN1C(=O)CSC1c1cc(Cl)c(O)c(Cl)c1)CCOc1ccc2c(c1)OCO2 (stereo not drawn)	> 10000	–	–
Cc1cc(C2SCC(=O)N2CCCN(C)CCOc2ccc3c(c2)OCO3)c(C)c(C)c1O (stereo not drawn)	630	–	–
Cc1cc(C(C)(C)C)c(O)c(C(C)(C)C)c1 [BUTYLATED HYDROXYTOLUENE]	19700	900	–
COc1cc(C2SCC(=O)N2CCCN(C)CCOc2ccc3c(c2)OCO3)cc(OC)c1O (stereo not drawn)	4100	–	–
CN(CCCN1C(=O)CSC1c1cc(C(C)(C)C)c(O)c(C(C)(C)C)c1)CCOc1ccc2c(c1)OCO2 (single isomer, unassigned; (-)) [listing 1 of 2 here]	–	–	CBF increasing activity (Canis familiaris): 117%; IC50 (Rattus norvegicus [3]): 33 nM; IC50 (Rattus norvegicus [4]): 320 nM
CN(CCCN1C(=O)CSC1c1cc(C(C)(C)C)c(O)c(C(C)(C)C)c1)CCOc1ccc2c(c1)OCO2 (single isomer, unassigned; (+)) [listing 2 of 2 here]	–	–	CBF increasing activity (Canis familiaris): 16%; IC50 (Rattus norvegicus [3]): 340 nM; IC50 (Rattus norvegicus [4]): 320 nM
CN(CCCN1C(=O)CSC1c1cc(C(C)(C)C)c(O)c(C(C)(C)C)c1)CCOc1ccc2c(c1)OCO2 (single isomer, unassigned; (-)) [listing 2 of 2 here]	–	–	LDL oxidation (Oryctolagus cuniculus [1]): 16.4%; LDL oxidation (Oryctolagus cuniculus [2]): 3.9%
CN(CCCN1C(=O)CSC1c1cc(C(C)(C)C)c(O)c(C(C)(C)C)c1)CCOc1ccc2c(c1)OCO2 (stereo in doubt; 1) [listing 2 of 2 here]	–	–	LDL oxidation (Oryctolagus cuniculus [5]): 12.9%; LDL oxidation (Oryctolagus cuniculus [6]): 3%
CN(CCCN1C(=O)CSC1c1ccc(O)cc1)CCOc1ccc2c(c1)OCO2 (stereo not drawn)	2600	–	–

More lines, main results first:

IC50 (Rattus norvegicus [3]; Rattus norvegicus, Aorta) [nM]	IC50 (Rattus norvegicus [4]; Rattus norvegicus) [nM]	SMILES	further results
78	320	CN(CCCOc1ccc2c(c1)OCO2)CCCN1C(=O)CSC1c1cc(C(C)(C)C)c(O)c(C(C)(C)C)c1 (stereo not drawn)	CBF increasing activity (Canis familiaris): 23%; LDL oxidation (Oryctolagus cuniculus [1]): 16.4%; LDL oxidation (Oryctolagus cuniculus [2]): 3.9%
210	1000	CN(CCCCN1C(=O)CSC1c1cc(C(C)(C)C)c(O)c(C(C)(C)C)c1)CCOc1ccc2c(c1)OCO2 (stereo not drawn)	–
140	320	CC(C)c1cc(C2SCC(=O)N2CCCN(C)CCOc2ccc3c(c2)OCO3)cc(C(C)C)c1O (stereo not drawn)	–
280	–	CN(CCCCCN1C(=O)CSC1c1cc(C(C)(C)C)c(O)c(C(C)(C)C)c1)CCOc1ccc2c(c1)OCO2 (stereo not drawn)	LDL oxidation (Oryctolagus cuniculus [2]): 5.9%
200	320	CN(CCCCOc1ccc2c(c1)OCO2)CCCN1C(=O)CSC1c1cc(C(C)(C)C)c(O)c(C(C)(C)C)c1 (stereo not drawn)	–
36	1000	COc1c(C(C)(C)C)cc(C2SCC(=O)N2CCCN(C)CCOc2ccc3c(c2)OCO3)cc1C(C)(C)C (stereo not drawn)	LDL oxidation (Oryctolagus cuniculus [1]): 91.6%; LDL oxidation (Oryctolagus cuniculus [2]): 39.7%
320	–	CCc1cc(C2SCC(=O)N2CCCN(C)CCOc2ccc3c(c2)OCO3)cc(CC)c1O (stereo not drawn)	–
160	1000	CC(C)(C)c1cc(C2SCC(=O)N2CCCNCCOc2ccc3c(c2)OCO3)cc(C(C)(C)C)c1O (stereo not drawn)	–
63	320	CCN(CCCN1C(=O)CSC1c1cc(C(C)(C)C)c(O)c(C(C)(C)C)c1)CCOc1ccc2c(c1)OCO2 (stereo not drawn)	CBF increasing activity (Canis familiaris): 52%; LDL oxidation (Oryctolagus cuniculus [1]): 16.8%; LDL oxidation (Oryctolagus cuniculus [2]): 6.4%
450	1000	CC(C)N(CCCN1C(=O)CSC1c1cc(C(C)(C)C)c(O)c(C(C)(C)C)c1)CCOc1ccc2c(c1)OCO2 (stereo not drawn)	–
360	–	CN(CCOc1ccc2c(c1)OCO2)CCN1C(=O)CSC1c1cc(C(C)(C)C)c(O)c(C(C)(C)C)c1 (stereo not drawn)	–
280	–	Cc1cc(C2SCC(=O)N2CCCN(C)CCOc2ccc3c(c2)OCO3)cc(C(C)(C)C)c1O (stereo not drawn)	–
160	–	CN(CCCN1C(=S)CSC1c1cc(C(C)(C)C)c(O)c(C(C)(C)C)c1)CCOc1ccc2c(c1)OCO2 (stereo not drawn)	LDL oxidation (Oryctolagus cuniculus [1]): 22.8%; LDL oxidation (Oryctolagus cuniculus [2]): 11.3%
100	> 10000	COc1ccc([C@@H]2Sc3ccccc3N(CCN(C)C)C(=O)[C@@H]2OC(C)=O)cc1 [DILTIAZEM]	CBF increasing activity (Canis familiaris): 86%; LDL oxidation (Oryctolagus cuniculus [1]): 109%; LDL oxidation (Oryctolagus cuniculus [2]): 111%
320	–	CC(C)(C)c1cc(C2SCC(=O)N2CCCN(CCO)CCOc2ccc3c(c2)OCO3)cc(C(C)(C)C)c1O (stereo not drawn)	–
560	–	CN(CCCN1C(=O)CSC1c1ccc(O)c(C(C)(C)C)c1)CCOc1ccc2c(c1)OCO2 (stereo not drawn)	–
